Active and inactive are the calls of the source. The calls are words filed in the database; no cut-off is given here.
Assays:
[1] = target: T1, Reduced folate transporter (Homo sapiens) (UniProt P41440); assay: Inhibition of human RFC2 expressed in human HeLa R1-11 cells assessed as reduction in [3H]MTX uptake at pH 7.2 at 1 uM measured over 2 mins relative to control; assay type: cell-based
T1 sequence (whole entry): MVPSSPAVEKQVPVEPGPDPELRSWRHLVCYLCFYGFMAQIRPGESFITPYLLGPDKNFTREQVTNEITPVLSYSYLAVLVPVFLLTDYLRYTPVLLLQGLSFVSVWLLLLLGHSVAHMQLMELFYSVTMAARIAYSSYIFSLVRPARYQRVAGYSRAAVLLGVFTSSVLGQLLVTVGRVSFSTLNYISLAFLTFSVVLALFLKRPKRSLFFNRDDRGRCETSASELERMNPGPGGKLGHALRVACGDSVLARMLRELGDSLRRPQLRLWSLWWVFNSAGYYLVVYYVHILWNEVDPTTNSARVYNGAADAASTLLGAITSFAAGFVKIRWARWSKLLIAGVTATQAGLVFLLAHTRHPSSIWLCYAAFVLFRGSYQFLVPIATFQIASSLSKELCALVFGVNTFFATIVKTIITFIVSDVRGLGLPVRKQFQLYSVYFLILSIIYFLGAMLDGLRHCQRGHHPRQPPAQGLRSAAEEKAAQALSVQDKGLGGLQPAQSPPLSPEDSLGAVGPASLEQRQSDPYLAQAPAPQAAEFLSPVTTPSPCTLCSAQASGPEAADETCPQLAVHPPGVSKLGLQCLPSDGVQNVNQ

[2] = target: T2, Proton-coupled folate transporter (Homo sapiens) (UniProt Q96NT5); assay: Inhibition of human PCFT expressed in Chinese hamster R2/PCFT4 cells assessed as reduction in [3H]MTX uptake at pH 5.5 at 1 uM measured over 2 mins relative to control; assay type: cell-based
T2 sequence (whole entry): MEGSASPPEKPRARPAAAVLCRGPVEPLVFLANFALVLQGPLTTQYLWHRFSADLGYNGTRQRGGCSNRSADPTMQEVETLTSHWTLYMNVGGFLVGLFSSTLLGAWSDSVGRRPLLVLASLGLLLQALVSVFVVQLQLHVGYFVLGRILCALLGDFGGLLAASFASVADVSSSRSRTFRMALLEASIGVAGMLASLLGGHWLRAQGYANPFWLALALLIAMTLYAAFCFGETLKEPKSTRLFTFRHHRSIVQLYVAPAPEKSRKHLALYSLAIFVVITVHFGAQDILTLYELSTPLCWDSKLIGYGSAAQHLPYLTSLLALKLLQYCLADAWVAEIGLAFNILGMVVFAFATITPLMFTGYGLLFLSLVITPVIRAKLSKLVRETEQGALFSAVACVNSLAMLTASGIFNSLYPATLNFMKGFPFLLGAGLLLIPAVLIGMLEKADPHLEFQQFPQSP

[3] = target: Folate receptor alpha (Homo sapiens) (UniProt P15328); assay: Displacement of [3H]folic acid from human FRalpha expressed in Chinese hamster RT16 cells at 10 to 1000 nM after 15 mins; assay type: cell-based
Sequence of Folate receptor alpha (Homo sapiens) (P15328 25-234 limits assumed): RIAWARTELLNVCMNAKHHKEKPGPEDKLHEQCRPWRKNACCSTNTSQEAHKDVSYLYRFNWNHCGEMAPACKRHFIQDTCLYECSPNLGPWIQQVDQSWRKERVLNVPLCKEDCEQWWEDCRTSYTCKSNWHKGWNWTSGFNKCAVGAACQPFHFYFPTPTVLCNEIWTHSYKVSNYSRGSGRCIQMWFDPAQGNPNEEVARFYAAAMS
Procedure, shortened: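 RT16 (FRα) or D4 (FRβ) CHO cells at ~80% confluence were washed with PBS at 4 °C, then with pH 3.5 acetate buffer to strip bound folate, then HEPES-buffered saline pH 7.4. Cells were incubated with 50 nM [³H]folic acid plus competitor (10–1000 nM) for 15 min at 4 °C, washed, and solubilized in NaOH. Bound radioactivity was normalized to protein.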

[4] = target: T2, Proton-coupled folate transporter (Homo sapiens); assay: Inhibition of human PCFT expressed in Chinese hamster R2/PCFT4 cells assessed as reduction in [3H]MTX uptake at pH 5.5 at 10 uM measured over 2 mins relative to control; assay type: cell-based
IGROV-1 [5] = assay: Antiproliferative activity against human IGROV1 cells at 1 to 1000 nM in presence of 320 uM AICA after 96 hrs by Cell-Titer Blue assay; assay type: functional, cell-based
Procedure, shortened: (§1)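 IGROV1 cells, 2000/well, in folate-free RPMI 1640 with 10% dialyzed FBS, L-glutamine, 25 nM LCV. A range of drug concentrations was given with thymidine (10 μM), adenosine (60 μM) or AICA (320 μM) added. After 96 h, proliferation was measured by Cell-Titer Blue fluorescence. At least triplicate experiments.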

[6] = target: T1, Reduced folate transporter (Homo sapiens); assay: Inhibition of human RFC2 expressed in human HeLa R1-11 cells assessed as reduction in [3H]MTX uptake at pH 7.2 at 10 uM measured over 2 mins relative to control; assay type: cell-based
IGROV-1 [7] = assay: Antiproliferative activity against human IGROV1 cells at 1 to 1000 nM in presence of 60 uM adenosine after 96 hrs by Cell-Titer Blue assay; assay type: functional, cell-based; procedure, shortened: as §1
IGROV-1 [8] = assay: Antiproliferative activity against human IGROV1 cells at 1 to 1000 nM in presence of 10 uM thymidine after 96 hrs by Cell-Titer Blue assay; assay type: functional, cell-based; procedure, shortened: as §1
[9] = target: T2, Proton-coupled folate transporter (Homo sapiens); assay: Inhibition of human PCFT expressed in Chinese hamster R2/PCFT4 cells assessed as reduction in [3H]MTX uptake at pH 5.5 at 1 to 10 uM measured over 2 mins; assay type: cell-based
IGROV-1 [10] = assay: Antiproliferative activity against FRalpha […] human IGROV1 KD10 cells after 96 hrs by Cell-Titer Blue assay; assay type: functional, cell-based; details: IGROV-1, 96 h
A2780 = assay: Antiproliferative activity against human A2780 cells after 96 hrs by Cell-Titer Blue assay; assay type: functional, cell-based; details: A2780, 96 h
IGROV-1 [11] = assay: Anticlonogenic activity against human IGROV1 cells incubated for 24 hrs followed by compound wash out and measured after 10 days by methylene blue staining-based assay; assay type: functional, cell-based
Procedure, shortened: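 IGROV1 cells plated in folate-free RPMI 1640 (pH 7.2), 10% dialyzed FBS, 25 nM LCV. After 24 h adherence, exposed to drug (0–20 μM) for 24 h at pH 6.8 (25 mM PIPES/25 mM HEPES). Washed, then grown drug-free at pH 7.2 (100 mM HEPES) with 25 nM LCV for up to 10 days at 37 °C. Colonies stained with methylene blue and counted electronically. Values normalized to vehicle controls. Triplicate experiments.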

IGROV-1 [12] = assay: Antiproliferative activity against FRalpha […] human IGROV1 KD4 cells after 96 hrs by Cell-Titer Blue assay; assay type: functional, cell-based; details: IGROV-1, 96 h
IGROV-1 [13] = assay: Antiproliferative activity against human IGROV1 cells harboring non targeted control shRNA sequence after 96 hrs by Cell-Titer Blue assay; assay type: functional, cell-based; details: IGROV-1, 96 h
IGROV-1 [14] = assay: Antiproliferative activity against wild type human IGROV1 cells after 96 hrs by Cell-Titer Blue assay; assay type: functional, cell-based; details: IGROV-1, 96 h
[15] = Antiproliferative activity in Chinese hamster R2 cells deficient in RFC, PCFT, and FRalpha assessed as reduction in cell growth after 96 hrs by Cell-Titer Blue assay; assay type: cell-based; details: Cricetulus griseus, R2, 96 h
[16] = target: T3, Trifunctional purine biosynthetic protein adenosine-3 (Homo sapiens, UniProt P22102); assay: Inhibition of GARFTase in human IGROV1 cells assessed as decrease in incorporation of [14C(U)glycine into [14C]formyl GAR formation after 24 hrs; assay type: cell-based
T3 sequence (P22102 whole entry): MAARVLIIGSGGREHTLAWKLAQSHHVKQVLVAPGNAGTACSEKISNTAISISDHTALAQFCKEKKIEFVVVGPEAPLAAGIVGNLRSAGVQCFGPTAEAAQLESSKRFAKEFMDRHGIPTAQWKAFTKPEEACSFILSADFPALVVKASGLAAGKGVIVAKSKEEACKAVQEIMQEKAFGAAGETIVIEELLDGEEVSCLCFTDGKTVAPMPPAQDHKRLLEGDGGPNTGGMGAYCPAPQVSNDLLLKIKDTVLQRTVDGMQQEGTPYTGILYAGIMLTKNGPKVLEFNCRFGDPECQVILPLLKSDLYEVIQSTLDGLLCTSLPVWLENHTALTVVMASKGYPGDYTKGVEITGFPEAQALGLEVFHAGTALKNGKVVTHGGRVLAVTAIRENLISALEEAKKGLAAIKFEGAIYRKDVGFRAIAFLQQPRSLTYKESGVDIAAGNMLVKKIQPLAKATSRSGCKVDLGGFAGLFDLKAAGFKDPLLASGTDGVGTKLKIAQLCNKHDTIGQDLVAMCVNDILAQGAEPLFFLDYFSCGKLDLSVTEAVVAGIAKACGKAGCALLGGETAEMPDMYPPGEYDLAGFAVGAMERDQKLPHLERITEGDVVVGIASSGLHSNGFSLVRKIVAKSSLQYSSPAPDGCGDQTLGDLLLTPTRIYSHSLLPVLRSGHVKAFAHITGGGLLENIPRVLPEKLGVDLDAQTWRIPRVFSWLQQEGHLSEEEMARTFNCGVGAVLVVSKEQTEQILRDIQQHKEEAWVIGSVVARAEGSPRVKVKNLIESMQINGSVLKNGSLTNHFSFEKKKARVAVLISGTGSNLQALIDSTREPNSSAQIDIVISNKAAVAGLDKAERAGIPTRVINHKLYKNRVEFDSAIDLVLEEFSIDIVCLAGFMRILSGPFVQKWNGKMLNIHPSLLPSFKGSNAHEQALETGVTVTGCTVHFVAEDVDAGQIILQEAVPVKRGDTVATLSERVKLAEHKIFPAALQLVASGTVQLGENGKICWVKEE

Row | Compound | inhibition [1] | inhibition [2] | inhibition [3] | inhibition [4] | inhibition [6] | inhibition [9] | IC50 (IGROV-1 [11]) [µM] | IC50 [16] [µM] | Activity (IGROV-1 [5]) | Activity (IGROV-1 [7]) | Activity (IGROV-1 [8]) | IC50 (IGROV-1 [10]) [µM] | IC50 (A2780) [µM] | IC50 (IGROV-1 [12]) [µM] | IC50 (IGROV-1 [13]) [µM] | IC50 (IGROV-1 [14]) [µM] | IC50 [15] [µM]
1 | Nc1nc2[nH]c(CCCCc3ccc(C(=O)N[C@@H](CCC(=O)O)C(=O)O)cc3)cc2c(=O)[nH]1 | inactive | – | – | – | inactive | – | – | – | – | – | – | > 1 | 0.0142 | – | – | – | –
2 | Nc1nc2[nH]c(CCCCc3cnc(C(=O)N[C@@H](CCC(=O)O)C(=O)O)c(F)c3)cc2c(=O)[nH]1 | inactive | 60 to 85% | Active | 90 to 95% | inactive | – | – | 0.002 | inactive | inactive | Active | > 1 | – | > 1 | – | – | > 1

The next lines start with results.

Row | inhibition [1] | inhibition [2] | inhibition [3] | inhibition [4] | inhibition [6] | inhibition [9] | IC50 (IGROV-1 [11]) [µM] | IC50 [16] [µM] | Compound | Activity (IGROV-1 [5]) | Activity (IGROV-1 [7]) | Activity (IGROV-1 [8]) | IC50 (IGROV-1 [10]) [µM] | IC50 (A2780) [µM] | IC50 (IGROV-1 [12]) [µM] | IC50 (IGROV-1 [13]) [µM] | IC50 (IGROV-1 [14]) [µM] | IC50 [15] [µM]
3 | inactive | 60 to 85% | Active | 90 to 95% | inactive | – | – | – | Nc1nc2[nH]c(CCCCc3ccc(C(=O)N[C@@H](CCC(=O)O)C(=O)O)c(F)c3)cc2c(=O)[nH]1 | inactive | inactive | Active | – | – | – | – | – | –
4 | inactive | Active | – | Active | inactive | Active | – | – | Nc1nc(N)c2nc(CNc3ccc(C(=O)N[C@@H](CCCNC(=O)c4ccccc4C(=O)O)C(=O)O)cc3)cnc2n1 | – | – | – | – | – | – | – | – | –
5 | inactive | – | – | – | inactive | – | > 20 | – | Nc1nc2[nH]cc(CCc3ccc(C(=O)N[C@@H](CCC(=O)O)C(=O)O)cc3)c2c(=O)[nH]1 [PEMETREXED] | – | – | – | 0.0222 | 0.0394 | 0.0466 | 0.071 | 0.104 | –
